Results: ChEMBL document CHEMBL1133383, “Synthesis and enzyme inhibitory activities of a series of lipidic diamine and aminoalcohol derivatives on cytosolic and secretory phospholipases A2” (Bioorg Med Chem Lett, 2000)

Experiments:
[1] = target: T1, Cytosolic phospholipase A2 (Mus musculus) (UniProt P47713); assay: (§1) Effect on cytosolic Phospholipase A2 (PLA2) activity at a concentration of 100 uM
T1 sequence (whole entry): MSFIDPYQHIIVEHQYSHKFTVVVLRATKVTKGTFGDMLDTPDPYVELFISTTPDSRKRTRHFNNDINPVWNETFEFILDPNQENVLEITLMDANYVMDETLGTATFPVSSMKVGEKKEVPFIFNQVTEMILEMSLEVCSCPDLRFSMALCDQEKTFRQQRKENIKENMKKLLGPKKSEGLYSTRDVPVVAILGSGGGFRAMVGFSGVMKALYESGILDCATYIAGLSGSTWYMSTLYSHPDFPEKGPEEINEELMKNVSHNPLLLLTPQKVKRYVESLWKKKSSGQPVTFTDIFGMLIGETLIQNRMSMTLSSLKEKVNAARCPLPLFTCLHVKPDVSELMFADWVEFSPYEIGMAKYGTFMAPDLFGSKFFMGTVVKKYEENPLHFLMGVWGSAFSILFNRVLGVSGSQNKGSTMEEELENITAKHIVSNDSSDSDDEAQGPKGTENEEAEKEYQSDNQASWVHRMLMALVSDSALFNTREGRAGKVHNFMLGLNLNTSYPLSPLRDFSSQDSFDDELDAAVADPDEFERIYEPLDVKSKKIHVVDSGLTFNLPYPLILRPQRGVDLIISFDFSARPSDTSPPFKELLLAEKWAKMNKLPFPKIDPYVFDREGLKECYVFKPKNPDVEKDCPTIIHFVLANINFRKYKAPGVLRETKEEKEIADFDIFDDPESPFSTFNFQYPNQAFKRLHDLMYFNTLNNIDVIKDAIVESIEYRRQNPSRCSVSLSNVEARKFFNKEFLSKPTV
Outline: (§2)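 Group IV cytosolic PLA2 from the RAW 264.7 macrophage line. Percent inhibition was measured at a single test concentration and reported as mean ± SEM (n=6). IC50 was determined only for compounds reaching 50% inhibition at that concentration.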

[2] = target: T2, Cytosolic phospholipase A2 (Mus musculus, UniProt P47713); assay: as §1; outline: as §2
T2 sequence (P47713 whole entry): T1 sequence (whole entry)

[3] = target: T3, Phospholipase A2, membrane associated (Homo sapiens) (UniProt P14555); assay: (§3) Inhibition of secretory PLA2 activity in human recombinant synovial enzyme using [3H]oleate labelled membranes at a concentration of 10 uM
T3 sequence (whole entry): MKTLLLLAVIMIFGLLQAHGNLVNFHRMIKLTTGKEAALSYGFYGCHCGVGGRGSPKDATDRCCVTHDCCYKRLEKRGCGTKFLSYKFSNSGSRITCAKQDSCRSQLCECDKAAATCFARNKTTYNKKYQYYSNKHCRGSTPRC
Outline: (§4)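 Secretory PLA2 activity was measured using autoclaved [3H]oleate-labelled membranes as substrate. The enzyme was either group II human recombinant synovial PLA2 or group I porcine pancreatic PLA2. Percent inhibition at a single concentration is reported as mean ± SEM (n=6), with significance marked at P<0.05 and P<0.01.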

[4] = target: T4, Phospholipase A2, membrane associated (Homo sapiens, UniProt P14555); assay: as §3; outline: as §4
T4 sequence (P14555 whole entry): T3 sequence (whole entry)

[5] = target: Phospholipase A2 (Homo sapiens) (UniProt P04054); conditions: Apis mellifera; 10 uM
Phospholipase A2 (Homo sapiens), sequence (P04054 23-148 limits assumed): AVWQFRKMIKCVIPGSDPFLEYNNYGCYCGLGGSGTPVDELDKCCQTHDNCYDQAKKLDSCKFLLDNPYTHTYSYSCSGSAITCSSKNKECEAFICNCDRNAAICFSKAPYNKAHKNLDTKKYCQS

[6] = target: Phospholipase A2 (Homo sapiens) (UniProt P04054); conditions: Naja naja; 10 uM

Row | SMILES | I [1] [%] | IC50 [2] [µM] | further results
1 | CCCCCCCCCCCCCCCC(=O)C(F)(F)F | 67.7 | 11.7 | –
2 | CCCCCCCCCCCCCCC(=O)NC(CCCCCCCCCCCCCC)COC(=O)CCCCCCCCCCCCCC (centres undefined) | 5.1 | – | –
3 | CCCCCCCCCCCCCCC(N)CN(CC)CC (centres undefined) | 90.6 | 11.9 | I [3]: 82.7%; IC50 [4]: 5.6 µM; I [5]: 57.6%; I [6]: 51.5%
4 | CCCCCCCCCCCCCCC(CO)NCC (centres undefined) | 25.2 | – | I [3]: 80%; IC50 [4]: 3.7 µM; I [5]: 63.5%; I [6]: 62.6%
5 | CCCCCCCCCCCCCCC(COCc1ccccc1)NCC (centres undefined) | 0 | – | –
6 | CCCCCCCCCCCCCCC(COCc1ccccc1)NC(=O)/C=C/C(=O)O (centres undefined) | 60.7 | 69.5 | –
7 | CCCCCCCCCCCCCCC(COCc1ccccc1)N(CC)CC (centres undefined) | 1.9 | – | –
8 | CCCCCCCCCCCCCCC(=O)NC(CCCCCCCCCCCCCC)COC(=O)CCCCCC (centres undefined) | 0.5 | – | –
9 | CCCCCCCCCCCCCCC(COC(=O)CCCCCC)NC(=O)CCCCCC (centres undefined) | 2.3 | – | –
10 | CCCCCCCCCCCCCCC(CNCC(=O)OCC)NC(=O)OC(C)(C)C (centres undefined) | 0 | – | –

Continued, in another order:

Row | I [1] [%] | IC50 [2] [µM] | SMILES | further results
11 | 0 | – | CCCCCCCCCCCCCCC(CO)NC(=O)CCCC(=O)O (centres undefined) | –
12 | 0 | – | CCCCCCCCCCCCCCC(N)CNC(=O)CCCC(=O)O (centres undefined) | –
13 | 43.9 | – | CCCCCCCCCCCCCCC(N)CN(CC(=O)OCC)CC(=O)OCC (centres undefined) | –
14 | 72 | 62.8 | CCCCCCCCCCCCCCC(COCc1ccccc1)NC(=O)CCC(=O)O (centres undefined) | –
15 | 25 | – | CCCCCCCCCCCCCCC(CO)NCC(=O)O (centres undefined) | –
16 | 84.8 | 10.5 | CCCCCCCCCCCCCCC(COCc1ccccc1)NC(=O)CCCC(=O)O (centres undefined) | –
